This passage reports IC50 results from ChEMBL document CHEMBL1130024, “Synthesis and structure-activity relationships of 17beta-substituted 14beta-hydroxysteroid 3-(alpha-L-rhamnopyranoside)s: steroids that bind to the digitalis receptor” (J Med Chem, 1997).

Molecules are shown by their SMILES.

In general, IC50 refers to the midpoint of a concentration-inhibition curve. Higher therefore signals weaker potency.

The target of the first assay is Sodium/potassium-transporting ATPase subunit alpha-1 (Canis lupus familiaris, UniProt P50997). Briefly: Inhibition of [3H]ouabain binding to Digitalis receptor in dog heart microsomes. The method, boiled down: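 Radioligand competition assay in dog heart muscle microsomes (membrane preparation), measuring [³H]ouabain binding with the test steroids present. Steroids were added in ethanol.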
On to `COC(C[N+](=O)[O-])[C@H]1CC[C@]2(O)[C@@H]3CC[C@@H]4C[C@@H](O[C@@H]5O[C@@H](C)[C@H](O)[C@@H](O)[C@H]5O)CC[C@]4(C)[C@H]3CC[C@]12C` (some centres not stated), for which the IC50 is 30 nM. Still for that read-out and setting: in the case of `C[C@@H]1O[C@@H](O[C@H]2CC[C@@]3(C)[C@H](CC[C@@H]4[C@@H]3CC[C@]3(C)[C@@H](CCO)CC[C@]43O)C2)[C@H](O)[C@H](O)[C@H]1O` it was 660 nM; in that of `CC1OC(O[C@H]2CC[C@@]3(C)[C@H](CC[C@@H]4[C@@H]3CC[C@]3(C)[C@@H](CCN)CC[C@]43O)C2)C(O)C(O)C1O` (some centres not stated), 1890 nM; in that of `C[C@@H]1O[C@@H](O[C@H]2CC[C@@]3(C)[C@H](CC[C@@H]4[C@@H]3CC[C@]3(C)[C@@H](CCC(=O)O)CC[C@]43O)C2)[C@H](O)[C@H](O)[C@H]1O`, 230 nM. `C[C@@H]1O[C@@H](O[C@H]2CC[C@@]3(C)[C@H](CC[C@@H]4[C@@H]3CC[C@]3(C)[C@H](C(O)C[N+](=O)[O-])CC[C@]43O)C2)[C@H](O)[C@H](O)[C@H]1O` (some centres not stated) had an IC50 of 4730 nM. On to `C[C@@H]1O[C@@H](O[C@H]2CC[C@@]3(C)[C@H](CC[C@@H]4[C@@H]3CC[C@]3(C)[C@@H]5CC[C@]43OC5)C2)[C@H](O)[C@H](O)[C@H]1O`, for which the IC50 was 2200 nM. Against the preceding compound, the IC50 is about 2.1-fold lower. Compound `C[C@@H]1O[C@@H](O[C@H]2CC[C@@]3(C)[C@H](CC[C@@H]4[C@@H]3CC[C@]3(C)[C@@H](C(O)CN)CC[C@]43O)C2)[C@H](O)[C@H](O)[C@H]1O` (some centres not stated) came in with an IC50 of 3220 nM. `C[C@@H]1O[C@@H](O[C@H]2CC[C@@]3(C)[C@H](CC[C@@H]4[C@@H]3CC[C@]3(C)[C@@H](CC[N+](=O)[O-])CC[C@]43O)C2)[C@H](O)[C@H](O)[C@H]1O`: the IC50 was 45.5 nM.

Regarding `C[C@@H]1O[C@@H](O[C@H]2CC[C@@]3(C)[C@H](CC[C@@H]4[C@@H]3CC[C@]3(C)[C@@H](/C=C/[N+](=O)[O-])CC[C@]43O)C2)[C@H](O)[C@H](O)[C@H]1O`, the IC50 amounted to 8.3 nM.

In the case of `C[C@@H]1O[C@@H](O[C@H]2CC[C@@]3(C)[C@H](CC[C@@H]4[C@@H]3CC[C@]3(C)[C@@H](/C=C/C(=O)O)CC[C@]43O)C2)[C@H](O)[C@H](O)[C@H]1O`, the IC50 turned out to be 13 nM. In turn, `C[C@H]1O[C@@H](O[C@H]2[C@@H](O)C[C@H](O[C@H]3[C@@H](O)C[C@H](O[C@H]4CC[C@@]5(C)[C@H](CC[C@@H]6[C@@H]5CC[C@]5(C)[C@@H](C7=CC(=O)OC7)CC[C@]65O)C4)O[C@@H]3C)O[C@@H]2C)C[C@H](O)[C@@H]1O` [DIGITOXIN] returned an IC50 of 8 nM.

Test system in the next assay: not listed separately
As to the kind of experiment: Concentration that inhibits binding of [3H]ouabain against Digitalis receptor in dog heart microsomes; Not active at a concentration > 100 uM. More on the design: species or system Canis lupus familiaris, Microsome.
In the case of `C[C@@H]1O[C@@H](O[C@H]2CC[C@@]3(C)[C@H](CC[C@@H]4[C@@H]3CC[C@]3(C)[C@@H]5CC[C@]43OC(=O)C5)C2)[C@H](O)[C@H](O)[C@H]1O`, the IC50 result was “Not Active”.
